# Source: PubChem BioAssay
# An excerpt weighted towards active compounds, which were near 3.9% of everything screened.
# STAT1 act: activators of IFN-gamma induced STAT1 signaling | AID 932 | 200,000 compounds, 2.6% hits | NIH 3T3 STAT1-luciferase reporter, luminescence; 100% = IFN-gamma alone, no compound | activation (% of control), % at 5.5 µM;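 active means activation above the screen-wide mean activation plus 3 SD, cut at about 130% in these data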;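 further: raw ratio to IFN-gamma control signal so 100% means no change and 0% no light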
# STAT3 activator: activators of IL-6 induced STAT3 signaling; U3A cells, IL-6 STAT3-luciferase reporter, luminescence; 100% = signal with IL-6 EC80 alone; activation (% of control), % at 5.6 µM; 190,000 compounds, 0.91% hits; AID 871;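 active means activation above the screen-wide mean of compound activation plus 3 SD, cut at about 130% in these data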;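 further: 0% = background luminescence of wells with medium and substrate only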
#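 Test system: Human STAT1-deficient U3A cells with stable STAT3-luciferase reporter | Also added: Interleukin-6, 33 ng/mL | Timing: Compound pre-incubation 1 h before IL-6, then 6 h stimulation at 37 °C | Technique: Luciferase reporter luminescence | Read-out: Percent of IL-6-only median luminescence | Benchmarks: IL-6-only wells as 100% reference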
# APP 5'UTR act: APP 5'UTR luciferase reporter activation; SH-SY5Y APP 5'UTR luciferase reporter, luminescence; zero percent = DMSO vehicle wells; activation, % at 2 µM; 190,000 compounds, 1% hits; AID 1276;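 active means activation above a set limit, based on mean plus 3 SD of controls, cut at about 140% in these data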
# Pf gamet viab: kills late stage P. falciparum gametocytes; P. falciparum stage V gametocytes, ATP luminescence, 24 h; inhibition, % at 10.9 µM; 150,000 compounds, 0.065% hits;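 active means inhibition above the mean plus 3 SD of compounds within the control limits, set per campaign, cut at about 38% in these data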;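 further: 0% = DMSO wells and 100% = medium only without gametocytes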
# NF-kB expr up: NF-kB expression increase, human neuronal cells. fold change at 12.5 µM. 190,000 compounds, 1.6% hits. AID 1239. NF-kB reporter expression; hits give high values; in the data active means fold change above about 3.3
# STAT1 blocker: inhibitors of IFN-gamma induced STAT1 signaling; NIH 3T3 STAT1-luciferase reporter, luminescence; AID 920; 200,000 compounds, 0.35% hits; inhibition, % at 5.5 µM;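 active means inhibition above a set limit, the mean inhibition across all tested compounds plus 3 SD, cut at about 34% in these data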;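 further: 0% = IFN-gamma with DMSO and 100% = IFN-gamma with 300 µM nifuroxazide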
# Numbers without * were called inactive; x = no result given.
SMILES,STAT1 act,STAT3 activator,APP 5'UTR act,Pf gamet viab,NF-kB expr up,STAT1 blocker
O=S(=O)(N/N=C/c1ccc2c(c1)OCCO2)c1ccccc1,100,100,12,x,1.3,0
NC(=O)C1CCN(CCS(=O)(=O)c2ccc(Cl)cc2)CC1,x,x,x,-1,x,x
CC(=O)c1sc(NC(=O)c2ccc(F)cc2)nc1-c1ccccc1,122,93,72,19,1.7,-25
Cc1cc(OCc2nc3ccccc3s2)ccc1N,x,x,x,5,x,x
CC(=O)Nc1ccc(NC(=O)Cn2cnc3c(cnn3C(C)(C)C)c2=O)cc1,103,111,12,x,1.5,-3
Cc1ccc2nc(NC(=O)CCCC(=O)O)sc2c1,51,36,-60,5,0.28,51*
C(=N\Nc1ccccn1)/c1ccc2c(c1)OCCO2,137*,76,140*,-53,1,-41
CCN=c1scc(-c2ccc(F)cc2)n1/N=C/c1ccccn1,138*,85,107,-19,5*,-41
Oc1ccc(NCc2cccc(OCc3ccc(F)cc3)c2)cc1,129*,103,-3,x,1.4,-34
Oc1c(C=NCc2ccccc2)sc2ccccc12,143*,103,11,-8,3.5*,-48
Cc1nc(-c2ccc(C(=O)NCCO)cc2)cs1,107,101,20,-6,1.3,-10
NC(=O)c1sc2nc3c(cc2c1N)CCC3,109,83,27,5,2,-10
CCCOc1ccccc1NC(=O)Nc1ccccc1Cl,100,93,-9,28,0.92,1
Cc1ccc(-c2csc3ncnc(NCCC(=O)O)c23)cc1C,x,x,x,-12,x,x
COc1cc(SC)ccc1C(=O)Nc1ccc(Cl)cn1,26,18,148*,x,1.4,80*
CC1CCN(c2nc3ccc(C(=O)N4CCN(Cc5ccccc5)CC4)cc3s2)CC1,130*,98,59,x,1.4,-33
Cc1cc(Cl)ccc1NC(=S)Nc1ccccn1,130*,105,56,0,1.6,-33
O=C1C=C(c2ccc3ncccc3c2)C[C@@H](c2ccc3c(c2)OCO3)C1,x,x,x,-18,x,x
CC(C)(C)OC(=O)C[C@@H]1C/C=C\C[C@H](CC(=O)N[C@H](CO)Cc2ccccc2)C(=O)N[C@@H](Cc2c[nH]c3ccccc23)COC1=O,x,x,x,-17,x,x
C=CCOc1ccccc1CNc1cccc(F)c1,102,109,-57,-5,1.1,0
COCn1c(-c2cccc(Br)c2)nc2ccccc21,100,106,18,3,1.2,-1
Cc1ccc2oc(-c3cccc(NC(=O)/C=C/c4cccc([N+](=O)[O-])c4)c3C)nc2c1,136*,100,90,-4,0.95,-40
COC(=O)c1ccc(COc2ccc(/C=N/N3CCN(C)CC3)cc2)cc1,136*,113,55,x,1.7,-38
Cc1ccsc1/C=N/Nc1nc(Cl)c(Cl)cc1Cl,126,117,28,x,1.1,-30
Cc1cc(C(=O)CSc2nnc3ccccn23)c(C)n1-c1ccccc1,41,18,-20,x,0.41,67*
SMILES,STAT1 act,STAT3 activator,APP 5'UTR act,Pf gamet viab,NF-kB expr up,STAT1 blocker
CCN1C/C(=C/c2ccc(N3CCOCC3)cc2)C(=O)/C(=C/c2ccc(N3CCOCC3)cc2)C1,103,111,-7,4,5.3*,-3
O=C(O)/C=C\C(=O)Nc1ccccc1C(=O)N1CCC(O)(c2ccc(Cl)cc2)CC1,x,x,x,1,x,x
Fc1cccc(/C=N/Nc2nc3ccccc3[nH]2)c1,141*,90,133,4,2,-44
CCOc1ccc2nc(N3CCC(C(=O)Nc4nnc(CC)s4)CC3)sc2c1,134*,105,33,x,1.7,-35
CCn1ncc(C(=O)Nc2cccc(Cl)c2)c1C,144*,115,86,12,2.4,-47
CC(=Nc1cccc(C)c1)c1sc2ccccc2c1O,170*,138*,137*,x,6*,-76
O=C(CSc1n[nH]c(-c2ccccc2F)n1)NCC(=O)Nc1ccc(F)c(F)c1F,96,118,8,x,1.1,2
c1cnc2c(OCc3nc4ccccc4[nH]3)cccc2c1,144*,156*,x,-3,2.7,-48
CC(C)NC(=O)c1ccc(N(Cc2ccc(Cl)cc2)S(C)(=O)=O)cc1,x,x,x,-10,x,x
